In ChEMBL document CHEMBL4334464, “From Phenylthiazoles to Phenylpyrazoles: Broadening the Antibacterial Spectrum toward Carbapenem-Resistant Bacteria” (J Med Chem, 2019):
Calls of active or inactive are those of the source. No cut-off for these calls is given here.

Columns and labels:
[1] = Stability in human liver microsomes assessed as compound remaining incubated for 30 mins in absence of NADPH by LC/MS/MS analysis; format: ADME, Microsome; settings: read-out: Stability
Method in brief: (§1)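 Two independent runs (1st and 2nd) were done at each time point, and the mean percent remaining is reported. Incubations were run both with and without NADPH. Half-life and intrinsic clearance (Clint) were derived from the time-course data.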

Staphylococcus aureus [2] = test: Potency index, ratio of compound effect to vancomycin effect for antibiofilm activity against methicillin-resistant Staphylococcus aureus NRS384-USA300 clinical isolates at 0.5 times MIC; format: functional
[3] = Half life in human liver microsomes in presence of NADPH by LC/MS/MS analysis; format: ADME, Microsome
[4] = Efflux ratio of apparent permeability across basolateral to apical side over apical to basolateral side in human Caco2 cells after 2 hrs by LC/MS/MS analysis; format: ADME, cell-based; settings: Caco-2
Staphylococcus aureus [5] = test: Antibacterial activity against methicillin-resistant Staphylococcus aureus NRS123-USA400 infected in mouse J774 cells assessed as reduction in intracellular bacterial cells at 2 times MIC incubated for 24 hrs followed by re-plating on TSA plate and measured after 18 to 22 hrs relative to control; format: functional; design: scale not given: the % may be the effect or the level left
Method in brief: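 J774 murine macrophages were infected with MRSA USA400 and then treated at 2×MIC for 24 h, in triplicate. The read-out was percent reduction in intracellular colony-forming units versus untreated infected cells.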

[6] = Stability in human liver microsomes assessed as compound remaining incubated for 15 mins in presence of NADPH by LC/MS/MS analysis; format: ADME, Microsome; settings: read-out: Stability; method in brief: as §1
[7] = Stability in human liver microsomes assessed as compound remaining measured immediately in presence of NADPH by LC/MS/MS analysis; format: ADME, Microsome; settings: read-out: Stability; method in brief: as §1
[8] = Apparent permeability across apical to basolateral side in human Caco2 cells after 2 hrs by LC/MS/MS analysis; format: ADME, cell-based; settings: Caco-2
Salmonella enteritidis = test: Antibacterial activity against Salmonella enteritidis ATCC 14028 infected in mouse J774 cells assessed as reduction in intracellular bacterial cells at 2 times MIC incubated for 24 hrs followed by re-plating on TSA plate and measured after 18 to 22 hrs relative to control; format: functional, Salmonella enterica subsp. enterica serovar Enteritidis; design: scale not given: the % may be the effect or the level left
Method in brief: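 J774 murine macrophages infected with Salmonella enteritidis ATCC 14028, then treated at 2×MIC for 24 h, in triplicate. Read-out is the percent reduction in intracellular colony forming units versus the untreated control.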

[9] = Clearance in Sprague-Dawley rat at 5 mg/kg, iv administered as bolus dose measured over 12 hrs by LC-MS/MS analysis; format: ADME, organism-based; settings: in vivo
[10] = Stability in human liver microsomes assessed as compound remaining incubated for 60 mins in presence of NADPH by LC/MS/MS analysis; format: ADME, Microsome; settings: read-out: Stability; method in brief: as §1
Staphylococcus aureus [11] = test: Antibacterial activity against methicillin-resistant Staphylococcus aureus NRS123-USA400 clinical isolates over 14 serial passages by broth microdilution assay; format: functional, organism-based
Method in brief: (§2)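 MRSA USA400 was serially passaged over a 14-day period in the presence of each compound or control antibiotic. MIC was determined by broth microdilution after each passage. A four-fold rise in MIC was taken as a sign of resistance.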

[12] = Stability in human liver microsomes assessed as compound remaining incubated for 45 mins in absence of NADPH by LC/MS/MS analysis; format: ADME, Microsome; settings: read-out: Stability; method in brief: as §1
[13] = Stability in human liver microsomes assessed as compound remaining measured immediately in absence of NADPH by LC/MS/MS analysis; format: ADME, Microsome; settings: read-out: Stability; method in brief: as §1
[14] = Stability in human liver microsomes assessed as compound remaining incubated for 60 mins in absence of NADPH by LC/MS/MS analysis; format: ADME, Microsome; settings: read-out: Stability; method in brief: as §1
[15] = Half life in Sprague-Dawley rat at 5 mg/kg, iv administered as bolus dose measured over 12 hrs by LC-MS/MS analysis; format: ADME, organism-based; settings: in vivo
[16] = Half life in human liver microsomes in absence of NADPH by LC/MS/MS analysis; format: ADME, Microsome
[17] = Stability in human liver microsomes assessed as compound remaining incubated for 15 mins in absence of NADPH by LC/MS/MS analysis; format: ADME, Microsome; settings: read-out: Stability
[18] = Stability in human liver microsomes assessed as compound remaining incubated for 45 mins in presence of NADPH by LC/MS/MS analysis; format: ADME, Microsome; settings: read-out: Stability; method in brief: as §1
Staphylococcus aureus [19] = test: Antibacterial activity against methicillin-resistant Staphylococcus aureus NRS123-USA400 clinical isolates assessed as ratio of MIC after and before 14 serial passages by broth microdilution assay; format: functional; method in brief: as §2
Staphylococcus aureus [20] = test: Antibacterial activity against methicillin-resistant Staphylococcus aureus NRS123-USA400 clinical isolates assessed as ratio of MIC after and before 8 serial passages by broth microdilution assay; format: functional; method in brief: as §2
Staphylococcus aureus [21] = test: Antibacterial activity against methicillin-resistant Staphylococcus aureus NRS123-USA400 clinical isolates assessed as ratio of MIC after and before 10 serial passages by broth microdilution assay; format: functional; method in brief: as §2

Compound	remaining at 0.5 h [1] [%]	half-life [3] [min]	efflux ratio at 2 h [4]	Activity (Staphylococcus aureus [5]) [%]	remaining at 0.25 h [6] [%]	remaining at 0 min [7] [%]	Papp A→B at 2 h [8] [×10⁻⁶ cm/s]	Activity (Salmonella enteritidis) [%]	remaining at 1 h [10] [%]	remaining at 0.75 h [12] [%]	remaining at 0 min [13] [%]	remaining at 1 h [14] [%]	half-life [16] [min]	remaining at 0.25 h [17] [%]	remaining at 0.75 h [18] [%]	other results
C/C(=N\NC(=N)N)c1cnn(-c2ccc(C#CC3CCCC3)cc2)c1C	99	194	1	90	93	100	0.01	98	82	99	100	91	505	99	81	Ratio (Staphylococcus aureus [2]): 2; clearance [9]: 16.7 mL/min; Activity (Staphylococcus aureus [11]): Active; half-life [15]: 630 min
C/C(=N\NC1=NCCN1)c1cnn(-c2ccc(C#CC3CCCC3)cc2)c1C	97	153	1.5	98.4	99	100	0.1	–	79	97	100	97	1220	98	79	Ratio (Staphylococcus aureus [19]): 2; Ratio (Staphylococcus aureus [20]): 1
C/C(=N\NC(=N)N)c1cnn(-c2ccc(C#Cc3ccccc3)cc2)c1C	–	–	–	–	–	–	–	70	–	–	–	–	–	–	–	Ratio (Staphylococcus aureus [21]): 1
